ChEMBL document CHEMBL4837254, “Discovery of Investigational Drug CT1812, an Antagonist of the Sigma-2 Receptor Complex for Alzheimer's Disease” (ACS Med Chem Lett, 2021)
The source made the active and inactive calls. The calls are words filed in the database; no cut-off is given here.

Tests used:
[1] = molecular target: Voltage-gated inwardly rectifying potassium channel KCNH2 (Homo sapiens, UniProt Q12809)
[2] = Ratio of AUC in Brain to AUC in plasma; format: ADME, cell-free; conditions: brain and plasma; read-out: Ratio AUC
[3] = system: N2a; assay: Anti-synaptotoxic activity against mouse Neuro-2a cells assessed as inhibition of amyloid beta (1 to 42)-induced cytotoxicity by MTT-based Trafficking assay; format: functional
[4] = Ratio of drug level in brain to plasma measured after 24 hrs; format: ADME, cell-free; conditions: brain and plasma, read-out: BPR
[5] = Half life in mouse liver microsomes; format: ADME, Microsome
[6] = molecular target: Sigma intracellular receptor 2 (Homo sapiens, UniProt Q5BJF2); assay: Binding affinity to Sigma 2-receptor (unknown origin)
[7] = Cognitive enhancing effect in non-transgenic mouse assessed as swimming length measured after 4 days by Morris Water maze method (reference value: 1797 +/-219 cm); format: ADME; conditions: buffer, 96 h, time 4 day
[8] = Cognitive enhancing effect in non-transgenic mouse assessed as swimming length measured after 2 day by Morris Water maze method (reference value: 2666 +/-294 cm); format: ADME; conditions: buffer, 48 h
[9] = Efflux ratio of apparent permeability from basolateral to apical membrane over apical to basolateral membrane in human Caco2 cells; format: ADME, cell-based; conditions: Caco-2
[10] = Cognitive enhancing effect in transgenic hAPP Swe/Ldn mouse assessed as restoration of freezing time measured by Contextual fear conditioning test (reference value: 32 +/-6%); format: ADME
[11] = Cognitive enhancing effect in transgenic hAPP Swe/Ldn mouse assessed as swimming length measured after 4 days by Morris Water maze method (reference value: 2426 +/-287 cm); format: ADME; conditions: buffer, 96 h, time 4 day
[12] = Prevention of vesicular membrane trafficking in Sprague-Dawley rat neurons assessed as inhibition of amyloid beta oligomer binding to […] receptor at 10 uM pretreated with compounds followed by amyloid beta oligomer challenge and measured after 1 hr by ELISA relative to control; format: functional; conditions: Neuron
[13] = Cognitive enhancing effect in transgenic hAPP Swe/Ldn mouse assessed as swimming length measured after 3 days by Morris Water maze method (reference value: 2854 +/-267 cm); format: ADME; conditions: buffer, 72 h, time 3 day
[14] = Improvement in learning and spatial memory in non-transgenic mouse assessed as spontaneous alteration measured by Y-maze method (reference value: 62.6 +/-3.7%); format: ADME
[15] = Cognitive enhancing effect in non-transgenic mouse assessed as restoration of freezing time measured by Contextual fear conditioning test (reference value: 52 +/-5%); format: ADME
[16] = Free drug level in brain; format: ADME, tissue-based
[17] = Cognitive enhancing effect in transgenic hAPP Swe/Ldn mouse assessed as swimming length measured after 1 day by Morris Water maze method (reference value: 3518 +/-138 cm); format: ADME; conditions: buffer, 24 h
[18] = Reversal of amyloid beta oligomer-induced vesicular membrane trafficking in Sprague-Dawley rat neurons at 1 uM pretreated with amyloid beta oligomer for 1 hr followed by compound treatment by ELISA relative to control; format: functional; conditions: Neuron
[19] = Reversal of amyloid beta oligomer-induced vesicular membrane trafficking in Sprague-Dawley rat neurons pretreated with amyloid beta oligomer for 1 hr followed by compound treatment by ELISA; format: functional, tissue-based; conditions: neuron
[20] = Free drug level in plasma; format: ADME, cell-free
[21] = Cognitive enhancing effect in non-transgenic mouse assessed as swimming length measured after 1 day by Morris Water maze method (reference value: 3791 +/-150 cm); format: ADME; conditions: buffer, 24 h
[22] = system: Mus musculus; assay: Induction of amyloid beta oligomer release in interstitial brain fluid in iv dosed transgenic hAPP Swe/Ldn mouse; format: functional, organism-based
Method in brief: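 Compound given intravenously to live transgenic mice. Microelectrodes coated with antibodies to total Aβ or to Aβ oligomers were inserted into the brain, and soluble Aβ in interstitial fluid was measured minute by minute.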

[23] = Prevention of vesicular membrane trafficking in Sprague-Dawley rat neurons assessed as inhibition of amyloid beta oligomer binding to […] receptor pretreated with compounds followed by amyloid beta oligomer challenge and measured after 1 hr by ELISA; format: functional, tissue-based; conditions: neuron
[24] = Cognitive enhancing effect in transgenic hAPP Swe/Ldn mouse assessed as swimming length measured after 2 day by Morris Water maze method (reference value: 3252 +/-329 cm); format: ADME; conditions: buffer, 48 h
[25] = Cognitive enhancing effect in non-transgenic mouse assessed as swimming length measured after 3 days by Morris Water maze method (reference value: 2173 +/-213 cm); format: ADME; conditions: buffer, 72 h, time 3 day
[26] = Improvement in learning and spatial memory in transgenic hAPP Swe/Ldn mouse assessed as spontaneous alteration measured by Y-maze method (reference value: 56.1 +/-2.8%); format: ADME
[27] = Unbound brain-to-plasma concentration ratio measured after 24 hrs; format: ADME, cell-free; conditions: brain and plasma, read-out: K(p,uu,brain)

Sequence of Sigma intracellular receptor 2 (Q5BJF2 whole entry): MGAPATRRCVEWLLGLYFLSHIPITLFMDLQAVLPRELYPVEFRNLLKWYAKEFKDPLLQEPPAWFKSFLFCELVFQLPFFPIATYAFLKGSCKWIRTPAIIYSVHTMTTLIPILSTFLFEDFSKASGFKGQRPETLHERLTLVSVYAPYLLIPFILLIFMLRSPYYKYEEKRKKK
Sequence of Voltage-gated inwardly rectifying potassium channel KCNH2 (Q12809 whole entry): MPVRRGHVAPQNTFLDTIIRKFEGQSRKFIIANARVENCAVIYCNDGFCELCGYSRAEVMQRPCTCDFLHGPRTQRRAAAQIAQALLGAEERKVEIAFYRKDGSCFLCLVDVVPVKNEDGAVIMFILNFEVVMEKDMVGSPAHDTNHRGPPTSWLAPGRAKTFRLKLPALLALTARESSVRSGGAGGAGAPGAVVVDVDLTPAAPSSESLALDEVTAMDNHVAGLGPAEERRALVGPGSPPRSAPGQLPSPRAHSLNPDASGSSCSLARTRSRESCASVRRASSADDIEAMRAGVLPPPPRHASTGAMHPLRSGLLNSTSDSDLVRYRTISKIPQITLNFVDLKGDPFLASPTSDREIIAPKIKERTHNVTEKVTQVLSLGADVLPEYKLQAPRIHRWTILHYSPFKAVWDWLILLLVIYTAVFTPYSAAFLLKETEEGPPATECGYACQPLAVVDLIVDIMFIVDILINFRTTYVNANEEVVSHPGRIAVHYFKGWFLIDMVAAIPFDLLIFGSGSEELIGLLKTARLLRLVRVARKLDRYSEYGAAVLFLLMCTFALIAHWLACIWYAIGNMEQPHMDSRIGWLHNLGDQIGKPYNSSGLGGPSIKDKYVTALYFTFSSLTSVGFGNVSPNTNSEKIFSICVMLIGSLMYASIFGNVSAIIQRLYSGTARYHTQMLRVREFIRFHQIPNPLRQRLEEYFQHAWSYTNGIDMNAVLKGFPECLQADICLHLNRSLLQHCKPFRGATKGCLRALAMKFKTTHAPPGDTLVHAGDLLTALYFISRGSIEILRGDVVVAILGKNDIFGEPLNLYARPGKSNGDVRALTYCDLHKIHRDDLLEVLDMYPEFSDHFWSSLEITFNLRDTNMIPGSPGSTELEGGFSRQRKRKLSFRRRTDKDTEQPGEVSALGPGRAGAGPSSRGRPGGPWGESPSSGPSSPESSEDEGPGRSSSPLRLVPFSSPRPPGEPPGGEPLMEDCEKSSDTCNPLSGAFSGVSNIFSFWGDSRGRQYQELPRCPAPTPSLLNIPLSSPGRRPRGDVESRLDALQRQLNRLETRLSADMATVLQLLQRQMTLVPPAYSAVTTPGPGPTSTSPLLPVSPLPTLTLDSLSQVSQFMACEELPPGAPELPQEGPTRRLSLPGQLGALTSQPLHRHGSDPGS

## CC(C)Oc1cc(CCC(C)(C)N2Cc3cccc(F)c3C2)ccc1O
[1]
  EC50: 9600 nM
[2]
  Kp: 5.64
[3]
  Activity: 0.25 µM
[4]
  Kp at 24 h: 5.4
[5]
  half-life: 4 min
[6]
  Ki: 11 nM

## C[C@@H](CCc1ccc(Cl)c(Cl)c1)NCc1ccc(C(F)(F)F)cc1
[1]
  EC50: 1100 nM
[3]
  Activity: 11.7 µM
[5]
  half-life: 53 min
[6]
  Ki: 120 nM

## C[C@H](CCc1ccc(Cl)cc1)NCc1ccc(C(F)(F)F)cc1
[1]
  EC50: 780 nM
[3]
  Activity: 5.7 µM
[4]
  Kp at 24 h: 2
[5]
  half-life: 27 min

## COc1cc(CC[C@@H](C)N2Cc3cccc(F)c3C2)ccc1O
[3]
  Activity: 0.25 µM
[5]
  half-life: 16 min

## COc1cc(CCC(C)NCc2ccc(C(F)(F)F)cc2)ccc1O (configuration not stated)
[3]
  Activity: 2.2 µM

## C[C@H](CCc1ccc(Cl)c(Cl)c1)NCc1ccc(C(F)(F)F)cc1
[1]
  EC50: 4400 nM
[3]
  Activity: 2 µM
[4]
  Kp at 24 h: 8.2
[5]
  half-life: 33 min

## CC(C)(C)Oc1cc(CCC(C)(C)N2Cc3ccc(S(C)(=O)=O)cc3C2)ccc1O
[7]
  Activity: 2008 cm
[1]
  EC50: 26000 nM
[8]
  Activity: 2739 cm
[9]
  efflux ratio: 0.95
[2]
  Kp: 2.51
[10]
  Activity: 45%
[3]
  Activity: 0.31 µM
[11]
  Activity: 1611 cm
[12]
  inhibition at 10 µM: 71%
[13]
  Activity: 1987 cm
[14]
  Activity: 65.3%
[15]
  Activity: 51%
[16]
  fraction unbound: 0.13
[17]
  Activity: 3230 cm
[4]
  Kp at 24 h: 5.7
[18]
  inhibition at 1 µM: 88%
[19]
  EC50: 358 nM
[20]
  fraction unbound: 0.05
[21]
  Activity: 3317 cm
[5]
  half-life: 45 min
[22]
  Activity: Active
[23]
  EC50: 6800 nM
[24]
  Activity: 2332 cm
[25]
  Activity: 2262 cm
[26]
  Activity: 58.5%
[6]
  Ki: 8.5 nM
[27]
  Kp uu at 24 h: 6.75

## COc1cc2c(cc1OC)CN([C@H](C)CCc1ccc(Cl)c(Cl)c1)C2
[1]
  EC50: 290 nM
[3]
  Activity: 0.7 µM
[5]
  half-life: 61 min
[6]
  Ki: 0.44 nM
